How the values were obtained:
[1] = Cytotoxicity against mouse MNMCA1 cells assessed as cell survival preincubated for 24 hrs with compound further incubated for 48 hrs in drug free medium by MTT assay; format: functional, cell-based
How it was run: (§1)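 Exponentially growing cells seeded and treated 24 h after seeding with increasing concentrations for 24 h. Cells then recovered 48 h in drug-free medium. MTT added for 1 h at 37 °C, formazan dissolved in DMSO, absorbance read at 540 nm. IC50 from linear regression. Means ± SEM of two independent experiments in triplicate.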

[2] = system: Quadruplex DNA; test: Stabilization of human Tel26 G4 quadruplex DNA assessed as thermal stability by measuring difference in melting temperature t1/2 by circular dichroism spectroscopy; format: nucleic-acid assay
[3] = system: Quadruplex DNA; test: Stabilization of c-kit1 G4 quadruplex d(DNA AGGGAGGGCGCTGGGAGGAGGG) DNA (unknown origin) assessed as thermal stability by measuring difference in melting temperature t1/2 by circular dichroism spectroscopy (reference value: 54 +/- 0.5 degC); format: nucleic-acid assay
[4] = system: Quadruplex DNA; test: Stabilization of c-kit2 G4 quadruplex d(CGGGCGGGCGCTAGGGAGGGT) DNA (unknown origin) assessed as thermal stability by measuring difference in melting temperature t1/2 by circular dichroism spectroscopy (reference value: 61.5 +/- 0.5 degC); format: nucleic-acid assay
[5] = system: Quadruplex DNA; test: Stabilization of c-myc G4 quadruplex d(TTAGGGTTAGGGTTAGGGTTAGGGTT) DNA (unknown origin) assessed as thermal stability by measuring difference in melting temperature t1/2 by circular dichroism spectroscopy (reference value: 72 +/- 0.5 degC); format: nucleic-acid assay
[6] = Stabilization of d(CGC GAA TTC GCG TIT CGC GAA TTC GCG) DNA hairpin (unknown origin) assessed as thermal stability by measuring difference in melting temperature t1/2 by circular dichroism spectroscopy (reference value: 75.4 +/- 0.2 degC)
How it was run: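 CD melting of 15 μM annealed hairpin duplex in 5 mM K phosphate pH 7.0 with 20 mM KCl, with or without ligand at 2 molar equiv added to the folded DNA. The signal was followed at 252 nm from 20 to 100 °C at 1 °C/min, with T1/2 taken from a curve fit. ΔT1/2 is relative to DNA alone; duplicate runs, averaged.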

[7] = Stabilization of F-c-kit1-T (unknown origin) assessed as difference in melting temperature t1/2 in presence of d(CGC GAA TTC GCG TIT CGC GAA TTC GCG) DNA hairpin (unknown origin) measured at 1:15 G4 to hairpin DNA ratio by FRET assay
How it was run: (§2)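 FRET melting of 0.2 μM prefolded FAM/TAMRA dual-labelled c-kit1 G4 in 5 mM K phosphate pH 7.0 with 20 mM KCl. Ligand was added at 2 molar equiv, with unlabelled hairpin competitor at 3 or 10 μM final (15 or 50 equiv relative to G4). FAM emission was read at 520 nm (excitation 492 nm) while heating at 0.2 °C/min over 15–90 °C. ΔT1/2 is relative to no ligand; at least duplicate, averaged.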

[8] = Stabilization of F-c-kit1-T (unknown origin) assessed as difference in melting temperature t1/2 in presence of d(CGC GAA TTC GCG TIT CGC GAA TTC GCG) DNA hairpin (unknown origin) measured at 1:50 G4 to hairpin DNA ratio by FRET assay; how it was run: as §2
[9] = system: Quadruplex DNA; test: Stabilization of F-c-kit1-T quadruplex DNA (unknown origin) by measuring difference in melting temperature t1/2 by FRET assay; format: nucleic-acid assay
How it was run: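 FRET melting of 0.2 μM prefolded FAM/TAMRA-labelled c-kit1 in 5 mM potassium phosphate pH 7.0 with 20 mM KCl, with ligand at 2 molar equiv. Unlabelled hairpin competitor added at 3 or 10 μM (15 or 50 equiv). FAM emission at 520 nm (excitation 492 nm) followed from 15 to 90 °C at 0.2 °C/min. ΔT1/2 versus no ligand. At least duplicate.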

[10] = biological target: Quadruplex DNA; test: Displacement of thiazole orange from c-kit1 G4 quadruplex d(DNA AGGGAGGGCGCTGGGAGGAGGG) DNA (unknown origin) assessed as relative affinity by fluorescent intercalator displacement assay; format: nucleic-acid assay
How it was run: (§3)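 G4 DNA at 0.25 μM with 0.5 μM thiazole orange in 5 mM potassium phosphate pH 7.0 containing 20 mM KCl (LiCl for c-myc), 20 °C. Ligand titrated from 0.5 to 20 molar equiv with 3 min equilibration per addition. Excitation 485 nm, emission 500–650 nm. %displacement = 100 − (F/F0×100); DC50 is the concentration displacing 50% TO. Duplicate titrations.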

[11] = biological target: Quadruplex DNA; test: Displacement of thiazole orange from c-kit2 G4 quadruplex d(CGGGCGGGCGCTAGGGAGGGT) DNA (unknown origin) assessed as relative affinity by fluorescent intercalator displacement assay; format: nucleic-acid assay; how it was run: as §3
[12] = biological target: Quadruplex DNA; test: Displacement of thiazole orange from c-myc G4 quadruplex d(TTAGGGTTAGGGTTAGGGTTAGGGTT) DNA (unknown origin) assessed as relative affinity by fluorescent intercalator displacement assay; format: nucleic-acid assay; how it was run: as §3
[13] = biological target: Quadruplex DNA; test: Binding affinity to c-kit1 G4 quadruplex d(DNA AGGGAGGGCGCTGGGAGGAGGG) DNA (unknown origin) assessed as dissociation constant by Microscale thermophoresis analysis; format: nucleic-acid assay
How it was run: (§4)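 MST with Cy5.5-labelled G4 oligonucleotide held at 20 nM, folded in 5 mM potassium phosphate pH 7.0 with 20 mM KCl plus 0.1% Tween. Ligand in 1:2 serial dilution mixed 1:1 with DNA, 20% DMSO final. Kd taken from binding curves.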

[14] = biological target: Quadruplex DNA; test: Binding affinity to c-kit2 G4 quadruplex d(CGGGCGGGCGCTAGGGAGGGT) DNA (unknown origin) assessed as dissociation constant by Microscale thermophoresis analysis; format: nucleic-acid assay; how it was run: as §4
[15] = system: U2OS; test: Cytotoxicity against human U2OS cells assessed as cell survival preincubated for 24 hrs with compound further incubated for 48 hrs in drug free medium by MTT assay; format: functional, cell-based; how it was run: as §1
[16] = system: Quadruplex DNA; test: Stabilization of G4 quadruplex DNA in human U2OS cells assessed as BG4 foci formation by measuring fold increase in G4 structure at 10 uM by immunofluorescence microscopy; format: cell-based
How it was run: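 U2OS cells on coverslips treated for […]. Fixed in methanol/acetic acid 3:1, permeabilized with 0.1% Triton X-100, blocked in 2% milk. Stained with 0.5 μg BG4 for 2 h, then anti-FLAG and Alexa Fluor 488 secondary. Signal quantified as fold over untreated.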

[17] = system: U2OS; test: Induction of DNA damage in human U2OS cells assessed as increase in gammaH2AX phosphorylation at S139 incubated for 24 hrs by immunofluorescence microscopy; format: functional, cell-based; details: read-out: IC50 (the source's name)
How it was run: (§5)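 U2OS cells treated 24 h. Fixed with 4% formaldehyde, permeabilized with 0.5% Triton X-100, blocked with 8% BSA, stained with anti-γH2AX (1:500) and Alexa Fluor 594 secondary, DAPI counterstain. Fluorescence microscopy signal quantified as fold over untreated.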

[18] = system: U2OS; test: Induction of DNA damage in human U2OS cells assessed as fold increase in gammaH2AX phosphorylation at […] by measuring fold change at 10 uM incubated for 24 hrs by immunofluorescence microscopy; format: functional; how it was run: as §5
[19] = Genotoxicity in mouse MNMCA1 cells assessed as induction of micronuclei formation measured after 24 hrs by DAPI staining based analysis; format: toxicity, cell-based; details: mnmca1, 24 h
[20] = biological target: Quadruplex DNA; test: Binding affinity toc-myc G4 quadruplex d(TTAGGGTTAGGGTTAGGGTTAGGGTT) DNA (unknown origin) assessed as dissociation constant by Microscale thermophoresis analysis; format: nucleic-acid assay; how it was run: as §4
[21] = Genotoxicity in mouse MNMCA1 cells assessed as induction of micronuclei formation at 1 uM incubated for 24 hrs by measuring fold change by DAPI staining based analysis; format: toxicity, cell-based; details: mnmca1, 24 h

Row | Compound | ΔTm [2] [°C] | ΔTm [3] [°C] | ΔTm [4] [°C] | ΔTm [5] [°C] | ΔTm [6] [°C] | other results
1 | Cc1ccc(-c2nc3ccn4c(/C=N/NC5=NCCN5)c(-c5ccccc5)nc4n3c2/C=N/NC2=NCCN2)cc1 | 5.3 | 15.2 | > 30 | 9.1 | 1.1 | IC50 [1]: 28600 nM; ΔTm [7]: 21.4 °C; ΔTm [8]: 20.2 °C; ΔTm [9]: 22.4 °C; IC50 [10]: 1300 nM; IC50 [11]: 1200 nM; IC50 [12]: 1300 nM; Kd [13]: 120 nM; Kd [14]: 130 nM; IC50 [15]: 108000 nM; fold change (FC) [16]: 2.4; EC50 [17]: 100000 nM; fold change (FC) [18]: 1.45; fold change (FC) [19]: 0.4
2 | Clc1ccc(-c2nc3n(ccc4nc(-c5ccccc5)c(/C=N/NC5=NCCN5)n43)c2/C=N/NC2=NCCN2)cc1 | 6.6 | 17.7 | 19.2 | 10.6 | 1.2 | ΔTm [7]: 24.8 °C; ΔTm [8]: 23.8 °C; ΔTm [9]: 26.6 °C; IC50 [10]: 1200 nM; IC50 [11]: 1400 nM; IC50 [12]: 1300 nM; Kd [13]: 70 nM; Kd [14]: 500 nM; Kd [20]: 1200 nM
3 | N=C(N)N/N=C/c1c(-c2ccccc2)nc2n1ccc1nc(-c3ccc(Cl)cc3)c(/C=N/NC(=N)N)n12 | 5 | 21.4 | > 30 | 17.6 | 2.3 | –
4 | Cc1ccc(-c2nc3n(ccc4nc(-c5ccc(C)cc5)c(/C=N/NC5=NCCN5)n43)c2/C=N/NC2=NCCN2)cc1 | 4.5 | 17.1 | 26.5 | 8.5 | 2.4 | –
5 | Cc1ccc(-c2nc3n(ccc4nc(-c5ccc(C)cc5)c(/C=N/NC(=N)N)n43)c2/C=N/NC(=N)N)cc1 | 5.5 | 18.5 | > 30 | 15.6 | 4.1 | –
6 | Clc1ccc(-c2nc3n(ccc4nc(-c5ccc(Cl)cc5)c(/C=N/NC5=NCCN5)n43)c2/C=N/NC2=NCCN2)cc1 | 3.3 | 9.6 | 13.7 | 5.5 | 3.5 | –
7 | N=C(N)N/N=C/c1c(-c2ccccc2)nc2ccn3c(C=O)c(-c4ccccc4)nc3n12 | 4.3 | 11.2 | 24.2 | 5.8 | 1.7 | IC50 [1]: 1900 nM; ΔTm [7]: 21.6 °C; ΔTm [8]: 22.2 °C; ΔTm [9]: 22 °C; Kd [13]: 300 nM; Kd [14]: 370 nM; Kd [20]: 7000 nM; IC50 [15]: 2600 nM; EC50 [17]: 2400 nM; fold change (FC) [18]: 2.32; fold change (FC) [21]: 2.5
8 | NCCOc1cc(C(=O)Nc2cc(OCCN)c3ccccc3n2)nc(C(=O)Nc2cc(OCCN)c3ccccc3n2)c1 [PYRIDOSTATIN] | – | – | – | – | – | IC50 [1]: 27000 nM
9 | N=C(N)N/N=C/c1c(-c2ccc(Cl)cc2)nc2n1ccc1nc(-c3ccc(Cl)cc3)c(/C=N/NC(=N)N)n12 | 4.1 | 11.1 | > 30 | 11.4 | 2.9 | –
10 | Cc1ccc(-c2nc3n(ccc4nc(-c5ccc(C)cc5)c(/C=N/NC(=N)N)n43)c2C=O)cc1 | 2.1 | 6.1 | 16.2 | 4.6 | 2.3 | –
11 | Cc1ccc(-c2nc3n(ccc4nc(-c5ccccc5)c(/C=N/NC(=N)N)n43)c2/C=N/NC(=N)N)cc1 | 6.3 | 25.2 | > 30 | 16.9 | 3.2 | –
12 | Cc1ccc(-c2nc3n(ccc4nc(-c5ccccc5)c(/C=N/NC(=N)N)n43)c2C=O)cc1 | 3.8 | 6.6 | 20.8 | 3.1 | 1.2 | –
13 | N=C(N)N/N=C/c1c(-c2ccc(Cl)cc2)nc2n1ccc1nc(-c3ccccc3)c(/C=N/NC(=N)N)n12 | 8.3 | 20.1 | > 30 | 14.3 | 2.6 | –
14 | N=C(N)N/N=C/c1c(-c2ccsc2)nc2ccn3c(C=O)c(-c4ccsc4)nc3n12 | 4.8 | 16.1 | 25.2 | 9.1 | 2.7 | –
15 | O=Cc1c(-c2ccccc2)nc2n1ccc1nc(-c3ccccc3)c(/C=N/NC3=NCCN3)n12 | – | – | – | – | – | IC50 [1]: 2300 nM; IC50 [15]: 4000 nM; EC50 [17]: 4000 nM; fold change (FC) [18]: 1.55; fold change (FC) [21]: 2.5
16 | Cc1ccc(-c2nc3n(ccc4nc(-c5ccccc5)c(/C=N/NC5=NCCN5)n43)c2/C=N/NC2=NCCN2)cc1 | 6.2 | 21.4 | > 30 | 13.1 | 2.2 | –
17 | C(=N\NC1=NCCN1)/c1c(-c2ccsc2)nc2n1ccc1nc(-c3ccsc3)c(/C=N/NC3=NCCN3)n12 | 3.8 | 10.3 | 14.9 | 4.7 | 2 | –
18 | Clc1ccc(-c2nc3ccn4c(/C=N/NC5=NCCN5)c(-c5ccccc5)nc4n3c2/C=N/NC2=NCCN2)cc1 | 6.3 | 15.5 | 22 | 7.4 | 1.2 | IC50 [1]: 23500 nM; ΔTm [7]: 21.4 °C; ΔTm [8]: 19.6 °C; ΔTm [9]: 24.6 °C; IC50 [10]: 2700 nM; IC50 [11]: 1700 nM; IC50 [12]: 1800 nM; Kd [13]: 380 nM; Kd [14]: 490 nM; Kd [20]: 3000 nM; IC50 [15]: 20200 nM; fold change (FC) [16]: 0.77; EC50 [17]: 20000 nM; fold change (FC) [18]: 1.37; fold change (FC) [19]: 0.4
19 | Cc1ccc(-c2nc3n(ccc4nc(-c5ccc(C)cc5)c(/C=N/NC5=NCCN5)n43)c2C=O)cc1 | 1.3 | 3.8 | 6.8 | 1.5 | 0 | –

Reference: ChEMBL document CHEMBL5126632, “Balancing Affinity, Selectivity, and Cytotoxicity of Hydrazone-Based G-Quadruplex Ligands for Activation of Interferon β Genes in Cancer Cells” (J Med Chem, 2022)
